Experimental data as given in ChEMBL document CHEMBL4414584, “Targeting of Fumarate Hydratase from Mycobacterium tuberculosis Using Allosteric Inhibitors with a Dimeric-Binding Mode” (J Med Chem, 2019).
pIC50: −log10 of the molar value. Converted amounts (≈) assume the structure as drawn. The source made the active and inactive calls. The calls are words filed in the database; no cut-off is given here.

Columns and labels:
[1] = test system: Mycobacterium tuberculosis; test: Inhibition of Mycobacterium tuberculosis fumarate hydratase expressed in Escherichia coli BL21(DE3) at 50 uM using fumaric acid as substrate preincubated for 5 mins followed by substrate addition incubated for 2 mins and measured at 24 secs interval for 10 mins by spectrometric method relative to control
Method in brief: (§1)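 Coupled assay: Mtb fumarase (33.3 nM) with citrate synthase, malate dehydrogenase, acetyl-CoA (267 µM) and NAD+ (200 µM) in 250 mM Tris pH 8.0, 5 mM MgCl2. Ligand in DMSO pre-equilibrated 5 min at 25 °C, then fumaric acid added. A340 read every 24 s over 10 min. Slope corrected by no-substrate control and normalised to uninhibited control.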

[2] = Inhibition of Mycobacterium tuberculosis fumarate hydratase expressed in Escherichia coli BL21(DE3) using fumaric acid as substrate preincubated for 5 mins followed by substrate addition incubated for 2 mins and measured at 24 secs interval for 10 mins by spectrometric method; method in brief: as §1
[3] = Inhibition of N-terminal His6-tagged Mycobacterium tuberculosis fumarate hydratase expressed in Escherichia coli BL21(DE3) using fumaric acid as substrate preincubated for 10 mins followed by substrate addition and measured immediately by fluorescence-based HTS assay
[4] = test system: Mycobacterium tuberculosis; test: Antimycobacterial activity against Mycobacterium tuberculosis H37Rv assessed as growth inhibition at 250 uM supplemented with fresh medium containing compound for every 3 days for 7 days relative to control; format: functional
[5] = test system: Mycobacterium tuberculosis; test: Binding affinity to Mycobacterium tuberculosis fumarate hydratase expressed in Escherichia coli BL21(DE3) assessed as change in melting temperature at 0.625 mM by Sypro orange dye based differential scanning fluorimetry
[6] = test system: Mycobacterium tuberculosis; test: Antimycobacterial activity against Mycobacterium tuberculosis H37Rv assessed as reduction in bacterial growth incubated for 2 weeks in GAST-Fe media by 2-fold serial dilution method; format: functional; settings: for MIC: 336 h
Method in brief: (§2)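 H37Rv grown in the test medium to OD 0.2–0.4, diluted to OD 0.0002 and added 1:1 to a two-fold serial dilution series of compound. Plates incubated 37 °C for two weeks, then MIC determined.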

[7] = test system: Mycobacterium tuberculosis; test: Antimycobacterial activity against Mycobacterium tuberculosis H37Rv assessed as reduction in bacterial growth incubated for 2 week in 7H9/ADC media by 2-fold serial dilution method; format: functional; settings: for MIC: 336 h; method in brief: as §2
[8] = test system: Mycobacterium tuberculosis; test: Antimycobacterial activity against Mycobacterium tuberculosis H37Rv assessed as reduction in bacterial growth incubated for 2 weeks in 7H9/glucose media by 2-fold serial dilution method; format: functional; settings: for MIC: 336 h; method in brief: as §2
[9] = test system: Mycobacterium tuberculosis; test: Antimycobacterial activity against Mycobacterium tuberculosis H37Rv assessed as reduction in bacterial growth incubated for 2 weeks in 7H9/DPPC media by 2-fold serial dilution method; format: functional; settings: for MIC: 336 h; method in brief: as §2
[10] = test system: Mycobacterium tuberculosis; test: Inhibition of Mycobacterium tuberculosis fumarate hydratase expressed in Escherichia coli BL21(DE3) at 100 to […] using fumaric acid as substrate preincubated for 5 mins followed by substrate addition incubated for 2 mins and measured at 24 secs interval for 10 mins by spectrometric method; method in brief: as §1
[11] = test system: Mycobacterium tuberculosis; test: Binding affinity to Mycobacterium tuberculosis fumarate hydratase expressed in Escherichia coli BL21(DE3) assessed as change in melting temperature at 5 mM by Sypro orange dye based differential scanning fluorimetry

Structure (SMILES) | inhibition [1] [%] | pIC50 [2] | Activity [6] | Activity [7] | Activity [8] | Activity [9] | also measured
COc1ccc(C(=O)N2CCCCCC2)cc1NC(=O)Cc1n[nH]c(=O)c2ccccc12 | 14 | – | – | – | – | – | –
COc1ccc(S(=O)(=O)N2CCCCCC2)cc1NC(=O)Cc1nnc(O)c2ccccc12 | > 90 | 5.70 | – | – | – | – | pIC50 [3]: 5.60; growth inhibition (GI) [4]: 65%; ΔTm [5]: 3.9 °C; MIC [6]: > 100 µM; MIC [7]: > 100 µM; MIC [8]: > 100 µM; MIC [9]: > 100 µM
O=C(O)Cc1nnc(O)c2ccccc12 | – | – | – | – | – | – | inhibition [10]: inactive; ΔTm [11]: -0.4 °C
COc1ccccc1NC(=O)Cc1n[nH]c(=O)c2ccccc12 | – | – | – | – | – | – | inhibition [10]: inactive; ΔTm [11]: -0.4 °C
COc1ccc(S(=O)(=O)N2CCCCCC2)cc1NC(=O)Cc1noc2ccccc12 | < 10 | – | – | – | – | – | –
COc1ccc(S(=O)(=O)N2CCCCCC2)cc1NC(=O)Cc1c[nH]c2ccccc12 | 27 | – | – | – | – | – | MIC [6]: > 100 µM; MIC [7]: > 100 µM; MIC [8]: 100 µM (≈ 44.2 µg/mL); MIC [9]: 9.4 µM (≈ 4.15 µg/mL)
COc1ccc(S(=O)(=O)N2CCN(C)CC2)cc1NC(=O)Cc1n[nH]c(=O)c2ccccc12 | – | 4.42 | inactive | inactive | inactive | inactive | –
Cc1ccc(S(=O)(=O)N2CCCCCC2)cc1NC(=O)Cc1n[nH]c(=O)c2ccccc12 | < 10 | – | – | – | – | – | –
COc1ccc(S(=O)(=O)N2CCSCC2)cc1NC(=O)Cc1n[nH]c(=O)c2ccccc12 | – | 5.33 | inactive | inactive | inactive | inactive | –
COc1ccc(S(=O)(=O)N2CCc3ccccc3CC2)cc1NC(=O)Cc1n[nH]c(=O)c2ccccc12 | – | 6.17 | inactive | inactive | inactive | inactive | –
CC(=O)Nc1cccc(S(=O)(=O)N2CCCCCC2)c1 | – | – | – | – | – | – | inhibition [10]: inactive; ΔTm [11]: -0.4 °C
COc1ccc(S(=O)(=O)N2CCOCC2)cc1NC(=O)Cc1n[nH]c(=O)c2ccccc12 | – | 4.92 | inactive | inactive | inactive | inactive | –
Nc1cc(S(=O)(=O)N2CCCCCC2)ccc1O | – | – | – | – | – | – | inhibition [10]: inactive; ΔTm [11]: -1.6 °C
CNS(=O)(=O)c1ccc(OC)c(NC(=O)Cc2n[nH]c(=O)c3ccccc23)c1 | – | 4.24 | – | – | – | – | –
COc1ccc(S(=O)(=O)N2CCCCCC2)cc1NC(C)=O | – | – | – | – | – | – | inhibition [10]: inactive; ΔTm [11]: -0.6 °C
COc1ccc(S(=O)(=O)N2CC3CC(C2)c2ccccc23)cc1NC(=O)Cc1n[nH]c(=O)c2ccccc12 | 44 | – | – | – | – | – | –
COc1ccc2[nH]cc(CC(=O)Nc3cc(S(=O)(=O)N4CCCCCC4)ccc3OC)c2c1 | 38 | – | – | – | – | – | MIC [6]: > 100 µM; MIC [7]: > 100 µM; MIC [8]: > 100 µM; MIC [9]: 12.5 µM (≈ 5.89 µg/mL)
COc1ccc2c(c1)CCN(S(=O)(=O)c1ccc(OC)c(NC(=O)Cc3n[nH]c(=O)c4ccccc34)c1)CC2 | – | 6.17 | inactive | inactive | inactive | inactive | –
COc1ccc(S(=O)(=O)NCc2ccccc2)cc1NC(=O)Cc1n[nH]c(=O)c2ccccc12 | 53 | – | – | – | – | – | –

Structure (SMILES) | inhibition [1] [%] | pIC50 [2] | Activity [6] | Activity [7] | Activity [8] | Activity [9] | also measured
COc1ccc(S(=O)(=O)N2CCCCCC2)cc1NC(=O)CCc1c[nH]c2ccccc12 | 12 | – | – | – | – | – | MIC [6]: > 100 µM; MIC [7]: > 100 µM; MIC [8]: 25 µM (≈ 11.4 µg/mL); MIC [9]: 9.4 µM (≈ 4.28 µg/mL)
COc1ccc(S(=O)(=O)N2CCCCCC2)cc1NC(=O)Cc1coc2ccccc12 | < 10 | – | – | – | – | – | MIC [6]: > 100 µM; MIC [7]: > 100 µM; MIC [8]: 9.4 µM (≈ 4.16 µg/mL); MIC [9]: 6.3 µM (≈ 2.79 µg/mL)
COc1ccc(S(=O)(=O)N2CCCCCC2)cc1 | – | – | – | – | – | – | inhibition [10]: inactive; ΔTm [11]: 0.1 °C
COc1ccc(S(=O)(=O)N2CCCCCC2)cc1NC(=O)Cn1cnc2ccccc21 | < 10 | – | – | – | – | – | –
Nc1cccc(S(=O)(=O)N2CCCCCC2)c1 | – | – | – | – | – | – | inhibition [10]: inactive; ΔTm [11]: -1.2 °C
COc1ccc(S(=O)(=O)N2CCCCCC2)cc1NC(=O)Cc1ccnc2ccccc12 | 86 | 5.39 | inactive | inactive | inactive | inactive | –
COc1ccc(S(=O)(=O)N2CCCCCCC2)cc1NC(=O)Cc1n[nH]c(=O)c2ccccc12 | – | 5.40 | – | – | – | – | MIC [6]: > 100 µM; MIC [7]: > 100 µM; MIC [8]: 25 µM (≈ 12.1 µg/mL); MIC [9]: 19 µM (≈ 9.21 µg/mL)
COc1ccc(S(=O)(=O)N2CCCCCC2)cc1NC(=O)Cc1cccc2ccccc12 | 21 | – | inactive | inactive | inactive | inactive | –
COc1ccc(S(=O)(=O)Nc2ccccc2)cc1NC(=O)Cc1n[nH]c(=O)c2ccccc12 | – | 4.77 | inactive | inactive | inactive | inactive | –
COc1ccc(S(=O)(=O)N2CCCCCC2)cc1NC(=O)Cc1ccncc1 | < 10 | – | inactive | inactive | inactive | inactive | –
COc1ccc(S(=O)(=O)N2CCc3ccccc3C2)cc1NC(=O)Cc1n[nH]c(=O)c2ccccc12 | – | 5.66 | inactive | inactive | inactive | inactive | –
COc1ccc(S(=O)(=O)N2CCc3cc(OC)c(OC)cc3C2)cc1NC(=O)Cc1n[nH]c(=O)c2ccccc12 | – | 5.47 | inactive | inactive | inactive | inactive | –
CCOC(=O)Cc1nnc(O)c2ccccc12 | – | – | – | – | – | – | inhibition [10]: inactive; ΔTm [11]: -0.6 °C
COc1ccc(S(=O)(=O)N2CCS(=O)(=O)CC2)cc1NC(=O)Cc1n[nH]c(=O)c2ccccc12 | – | 4.89 | inactive | inactive | inactive | inactive | –
COc1ccc(S(=O)(=O)N2CCCCCC2)cc1N | – | – | – | – | – | – | inhibition [10]: inactive; ΔTm [11]: -0.7 °C
O=C(Cc1nnc(O)c2ccccc12)Nc1cccc(S(=O)(=O)N2CCCCCC2)c1 | 16 | – | – | – | – | – | –
CNS(=O)(=O)c1ccc(OC)c(NC(C)=O)c1 | – | – | – | – | – | – | inhibition [10]: inactive; ΔTm [11]: -0.4 °C
COc1ccc(S(=O)(=O)N2CCCCC2)cc1NC(=O)Cc1n[nH]c(=O)c2ccccc12 | – | 5.36 | inactive | inactive | inactive | inactive | –
